Sampled rows, rich in hits. Any-hit rate of the full collection: about 3.1%.
FN deposition inh: fibronectin deposition inhibition | AH1F fibroblasts, Alexa488-fibronectin deposition fluorescence, overnight | inhibition, % at 12.6 µM | hit rate 0.086% among 350,000 | AID 743247;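 active = mean inhibition across replicates of 30% or more, regardless of how many single replicates reach that level; inconclusive = mean under 30% yet at least half of replicates reach 30%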;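 note: positive control wells lacked labelled fibronectin entirely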
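test system = AH1F fibroblasts assembling fluorescent fibronectin matrix | quantity = 10000 AH1F cells per well | buffer or medium = DMEM plus 2% serum, read in PBS | doses = single dose, pinned | incubation = 1 h cell attachment, overnight exposure to compound and label | detection = fluorescence at 485 nm excitation, 525 nm emission | read-out basis = inhibition from reduced deposited-fibronectin fluorescence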
PGC1a acetyl inh: PGC1a acetylation modulation, inhibitor mode | U2OS PGC1a acetylation, AlphaScreen anti-acetyl-lysine; with virally co-expressed GCN5 acetyltransferase | inhibition, % at 15.6 µM | hit rate 0.17% among 350,000;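 active = every replicate shows inhibition of at least 40%; inconclusive = mean inhibition at least 40% but some replicate below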;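 note: 0% = neutral control wells and 100% = positive control wells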
EWS-Fli block: blocks EWS/Fli oncoprotein-driven transcription; hit rate 0.67% among 350,000; inhibition, % at 12.6 µM; A673 NR0B1-luciferase reporter, viability-normalised;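 active = mean inhibition of at least 50% after viability correction, with every replicate also passing that limit; inconclusive = mean reaches 50% but only one of two replicates passes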;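 note: firefly luciferase signal divided by Alamar Blue viability fluorescence both relative to DMSO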
PAX8 inh HTS: PAX8 transcriptional activity inhibition. RMG-I TPO-luciferase reporter, SteadyGlo, 24 h. inhibition, % at 12.6 µM. hit rate 1.2% among 360,000. AID 652154;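 active = mean replicate inhibition at least 60% with every replicate also reaching 60%; inconclusive = only one of the two criteria is met; inactive = mean below 60% and not all replicates reaching 60%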;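 note: luciferase light reporting Pax8 driven TPO promoter activity; plate controls were median of neutral control wells for no effect and mitoxantrone controls for full effect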
HIV Env fusion: inhibitors of HIV Env-mediated cell fusion; HeLa-JRFL Env/CEM21 cell fusion, luciferase; hit rate 1.1% among 360,000; AID 651610; inhibition, % at 12.3 µM;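 active = mean replicate inhibition score of at least 50 and every replicate individually at or above 50; inconclusive = only one of the two criteria met; inactive = mean below 50 and not all replicates reaching 50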;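 note: 0% = plate neutral controls and 100% = maraviroc near 300 nM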
FGF22 binding: binders of recombinant human FGF22 by thermal shift; hit rate 1.5% among 340,000; SYPRO orange fluorescence; percent of sucrose octasulfate shift, DMSO zero; Q9HCT0; AID 651658; activity (Tm shift, normalised), % at 9.99 µM;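 active = mean Tm shift, scaled 0 neutral to 100 positive control, at about 1.3% or above, every replicate too, limit read from the data; inconclusive = no clear call, values can overlap the other calls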
Target sequence (Q9HCT0 whole entry, looked up): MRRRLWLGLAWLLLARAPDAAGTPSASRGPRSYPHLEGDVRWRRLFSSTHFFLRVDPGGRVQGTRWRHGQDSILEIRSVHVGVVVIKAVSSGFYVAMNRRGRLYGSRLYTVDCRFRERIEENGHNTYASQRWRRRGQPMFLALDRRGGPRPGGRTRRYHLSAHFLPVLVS
An asterisk follows results filed as active; ? = inconclusive; · = no result shown; [ ] = remark or other dose.

SMILES	FN deposition inh	PGC1a acetyl inh	EWS-Fli block	PAX8 inh HTS	HIV Env fusion	FGF22 binding
COC(=O)c1ccc(-c2nc(-c3cccs3)no2)cc1	-2	-14	58*	-56	-47	0
C[C@H](CO)N1C[C@H](C)[C@H](CN(C)C(=O)[C@H]2CCCN2C)OCc2ccccc2-c2c(n(C)c3ccccc23)C1=O	-4	8	-1	2	-6[16.7 µM]	0
COc1cccc(CNc2nc3cc(-c4cccc(Cl)c4)sc3c(=O)n2C)c1OC	-3	·	27	42	14	0
Fc1ccc(CSc2nnc(-c3ccncc3)o2)cc1	0	3	-27	-90	37	0
COc1ccc(S(=O)(=O)Nc2cccc3c2O[C@H](CN(C)Cc2ccc(C(=O)O)cc2)[C@H](C)CN([C@H](C)CO)C3=O)cc1	-9	6	-10	·	17[16.7 µM]	·
CC(C)CC#Cc1ccc2c(c1)O[C@@H](CN(C)S(=O)(=O)c1ccc(F)cc1)[C@H](C)CN([C@H](C)CO)S2(=O)=O	-5	-1	24	67*	44[16.7 µM]	0
C/C1=C\CCC2C(/C=C(\C)CC1)OC(=O)C2CN1CCCCC1 (stereo unspecified)	-8	0	-9	68*	11	0
COc1ccccc1C(=O)Nc1ccc2c(c1)nc(CCNC(=O)c1ccccc1)n2C	1	-35	65*	-4	-8	0
Cc1noc(C)c1CSCC(=O)N(C)CC(=O)Nc1ccc(Cl)c(C(F)(F)F)c1	5	-1	16	9	?	1.9*
Cc1c(NC(=O)COC(=O)C2(c3ccccc3F)CCCC2)c(=O)n(-c2ccccc2)n1C	-1	·	-9	17	0	43*
Cc1noc(C)c1S(=O)(=O)Nc1ccc2c(c1)C(=O)N([C@H](C)CO)C[C@H](C)[C@H](CN(C)C(=O)NC(C)C)O2	-2	0	-2	·	-18[16.7 µM]	0
Cc1cccc(NC(=O)CCN2CCOCC2)c1	13	5	·	-18	-49	·
Cc1ccc(Cc2c(-c3cccc(Cl)c3)nc3ccc(C)cn23)cc1	-2	-13	-65	-156	62*	0
Cc1ccc(-c2ccc([C@@H]3[C@H](CO)N4CCCCN(C(=O)Nc5cccc(F)c5)C[C@@H]34)cc2)cc1	·	-15	32	81*	·	-1
CC1=C(C(=O)Nc2ccccc2)C(c2ccccc2[N+](=O)[O-])NC(=O)N1 (stereo unspecified)	-6	13	-3	-21	-21	43*
COc1ccc([Si](C)(C)[C@@H]2[C@@H](CCO)O[C@]3(C(=O)N(Cc4cccc(NC(C)=O)c4)c4ccccc43)[C@H]2C)cc1	·	-11	21	103*	14[16.7 µM]	-1
COc1ccccc1C#Cc1ccc2c(c1)O[C@H](CN(C)Cc1ccncc1)[C@H](C)CN([C@@H](C)CO)S2(=O)=O	·	7	14	2	15[16.7 µM]	0
COc1ccc(/C=N/Nc2nc3ccccc3[nH]2)cc1OC	2	-13	-19	-71	5	0
COc1cc(C(=O)Nc2nc3ccc(C)cc3s2)ccc1OCc1c(C)noc1C	·	-22	·	·	·	·
C[C@H]1CN([C@@H](C)CO)C(=O)c2cccc(NS(=O)(=O)c3cn(C)cn3)c2O[C@H]1CN(C)S(=O)(=O)c1cccs1	-11	1	-10	-23	-4[16.7 µM]	0
Cc1ccc(-n2cccc2C(=O)NS(=O)(=O)c2ccc(C)cc2)cc1	-2	2	-8	-12	-2	0
C[C@@H]1CN([C@H](C)CO)C(=O)c2cc(NC(=O)CCCN(C)C)ccc2O[C@@H]1CN(C)S(=O)(=O)c1ccccc1	·	-2	5	-3	5[16.7 µM]	0
C[C@H]1CN([C@@H](C)CO)C(=O)c2cccc(NC(=O)c3ccncc3)c2O[C@@H]1CN(C)Cc1ccc(C(F)(F)F)cc1	9	1	0	-20	-2[16.7 µM]	17*
CC(C)OP(=O)(c1ccc(N(C)C)cc1)C(O)c1ccccc1 (stereo unspecified)	-3	-1	·	4	-86	·
C[C@@H]1CCCCO[C@H](CN(C)C(=O)c2ccncc2)[C@@H](C)CN([C@@H](C)CO)C(=O)c2cc(N(C)C)ccc2O1	·	-5	-1	-24	-26[16.7 µM]	·
SMILES	FN deposition inh	PGC1a acetyl inh	EWS-Fli block	PAX8 inh HTS	HIV Env fusion	FGF22 binding
O=C(CCCCCn1c(=S)[nH]c2ccc(N3CCOCC3)cc2c1=O)NCc1ccc(Cl)cc1	-6	2	2	7	0	0
CCC(C)n1c(=S)[nH]c2ccccc2c1=O (stereo unspecified)	·	-8	4	11	-5	43*
C[C@@H]1CN([C@@H](C)CO)C(=O)Cc2cc(NC(=O)Nc3ccc(C(F)(F)F)cc3)ccc2O[C@H]1CN(C)C(=O)NC1CCCCC1	·	-9	39	80*	-34[16.7 µM]	-1
Cc1ccccc1-n1c(SCC(=O)N2CCC(C(=O)O)CC2)nnc1-c1ccncc1	-2	-15	9	6	-14	0
COC(=O)[C@]12CCCCC=C1N(Cc1ccco1)C(=O)[C@H](CC(=O)NCCc1ccccc1OC)C2	-2	·	3	8	92*	0
CC(C)NC(=O)N1CC2(C1)[C@H](c1ccccc1)[C@H](CO)N2CCC(F)(F)F	·	-3	12	-12	·	0
c1cncc(CNc2ncnc3ccc(-c4cccnc4)cc23)c1	-15	8	0	-18	·	45*
COc1ccc(CNC(=O)N(C)C[C@@H]2OCc3ccccc3-c3c(n(C)c4ccccc34)C(=O)N([C@H](C)CO)C[C@H]2C)cc1	-7	5	-26	-85	7[16.7 µM]	0
C[C@@H]1CCCCO[C@@H](CN(C)CC2CCCCC2)[C@H](C)CN([C@@H](C)CO)C(=O)c2cc(NC(=O)Nc3ccccc3)ccc2O1	1	11	6	30	-3[16.7 µM]	0
OC(CNc1ccnc2cc(Cl)ccc12)CNC1CCCCC1 (stereo unspecified)	5	-15	24	29	2	0
CCCC(=O)C1=C(O)C(C(=O)OC)C(C)(C)CC1=Nc1ccc(C)cc1 (stereo unspecified)	·	·	-4	0	-28	0
O=C(CC1CC1)N[C@@H]1CC[C@H](CCNS(=O)(=O)c2ccc(F)cc2)O[C@H]1CO	-3	-4	1	-5	-6[16.7 µM]	0
C[C@@H]1CCCCO[C@@H](CN(C)C(=O)Nc2cccc3ccccc23)[C@@H](C)CN([C@@H](C)CO)C(=O)c2cc(NC(=O)Nc3ccc(C(F)(F)F)cc3)ccc2O1	·	1	2	·	-4[16.7 µM]	0
CCN(CC)c1ncnc2c1cnn2Cc1ccc(Cl)cc1	·	-1	0	-8	28	43*
CC(C)CN(CC(C)C)C(=O)c1cccc(S(=O)(=O)N2CCc3ccccc32)c1	11	10	35	14	21	44*
